Results published in PubChem BioAssay.
The source made the active and inactive calls.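 The calls were made as follows, unless noted: active = viability at or below 10% of carrier control in both of two separate runs; inconclusive = viability at or below 10% in only one of the two runs; inactive = the rest.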

Columns and labels:
[1] = reducers of endogenous Her2 protein level, primary screen, SKBR3 breast tumor cells, AlphaScreen, ATP viability (AID 461;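 active = Her2 level under about 52% in both replicate screens, with viability over 70% of control, limit read from the data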;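 as to Her2 level: lower value means less Her2 protein in the cells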;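 as to viability: percent of carrier control wells set as 100% viability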); details: 18-24 h, measured here: SKBR3 viability, ATP luminescence, at 10 µM
[2] = target: Receptor tyrosine-protein kinase erbB-2 (Homo sapiens) (UniProt P04626); test: as above; details: 18-24 h, at 10 µM, stronger effect = lower value
[3] = SK-BR-3 cell growth inhibitors, pilot screen, 24 h, human (AID 572); details: SK-BR-3 viability, CellTiter-Glo luminescence, at 10 µM, stronger effect = lower value;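 also: compound exposure lasted between 18 and 24 h rather than exactly 24 h; 100% = carrier-treated control wells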
[4] = HUVEC growth inhibition – cell-based, human, primary screen (AID 575;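 active = viability at or below 30% in both replicate assays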;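 also: 100% = median of untreated cell wells with 0.1% DMSO on each plate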); details: HUVEC proliferation, CellTiter-Glo luminescence, 72 h; at 10 µM; stronger effect = lower value
How it was run: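 Assay system: Primary human umbilical vein endothelial cells | Quantity: 1250 cells per well | Medium: Supplemented EBM, 2% fetal bovine serum | Detection: CellTiter-Glo luminescence measuring cellular ATP | Read-out: % viability vs DMSO wells | Plate: Collagen-coated 384-well format | Times: 72 h exposure, 37 °C, 5% CO2, 30 min RT equilibration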

[5] = growth inhibitors of H69AR lung tumor, primary screen, human, duplicate replicates (AID 580;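 active = viability at or under a set limit in both replicates, limit being median viability minus 3 SD, cut at about 48% in these data, passing the limit was not always enough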;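 also: 100% = mean luminescence of untreated wells and 0% = no signal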); details: H69AR lung tumor cells viability, ATP luminescence, 72 h; at 10 µM; stronger effect = lower value
[6] = reversal of MRP1-mediated doxorubicin resistance, pilot screen, H69AR cells, doxorubicin co-treatment (AID 601;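 active = viability loss from added drug above about 55%, and viability with drug at most 40%, in both replicates, limit read from the data, passing the limit was not always enough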); details: CellTiter-Glo, 72 h, at 10 µM; for differential viability (reversal): stronger effect = higher value
[7] = 384-well plate pilot, post-Golgi transport modulator project, inhibition of yeast transport mutant growth (AID 636; in the data active = inhibition above about 31%); details: absorbance 615 nm, about 18 h, stronger effect = higher value
[8] = growth suppression of yeast trafficking mutant, preliminary HTS, modulators of trafficking downstream of Golgi apparatus project, 1536-format plate, OD 615 nm (AID 637; in the data active = inhibition above about 30%); details: yeast transport mutant growth, absorbance 615 nm, 18 h; stronger effect = higher value
[9] = H69AR cells + 2 uM doxorubicin, measured here: viability with 2 uM doxorubicin, stronger effect = lower value
[10] = H69AR cells, compound alone cytotoxicity

Receptor tyrosine-protein kinase erbB-2 (Homo sapiens), sequence (P04626 whole entry, looked up): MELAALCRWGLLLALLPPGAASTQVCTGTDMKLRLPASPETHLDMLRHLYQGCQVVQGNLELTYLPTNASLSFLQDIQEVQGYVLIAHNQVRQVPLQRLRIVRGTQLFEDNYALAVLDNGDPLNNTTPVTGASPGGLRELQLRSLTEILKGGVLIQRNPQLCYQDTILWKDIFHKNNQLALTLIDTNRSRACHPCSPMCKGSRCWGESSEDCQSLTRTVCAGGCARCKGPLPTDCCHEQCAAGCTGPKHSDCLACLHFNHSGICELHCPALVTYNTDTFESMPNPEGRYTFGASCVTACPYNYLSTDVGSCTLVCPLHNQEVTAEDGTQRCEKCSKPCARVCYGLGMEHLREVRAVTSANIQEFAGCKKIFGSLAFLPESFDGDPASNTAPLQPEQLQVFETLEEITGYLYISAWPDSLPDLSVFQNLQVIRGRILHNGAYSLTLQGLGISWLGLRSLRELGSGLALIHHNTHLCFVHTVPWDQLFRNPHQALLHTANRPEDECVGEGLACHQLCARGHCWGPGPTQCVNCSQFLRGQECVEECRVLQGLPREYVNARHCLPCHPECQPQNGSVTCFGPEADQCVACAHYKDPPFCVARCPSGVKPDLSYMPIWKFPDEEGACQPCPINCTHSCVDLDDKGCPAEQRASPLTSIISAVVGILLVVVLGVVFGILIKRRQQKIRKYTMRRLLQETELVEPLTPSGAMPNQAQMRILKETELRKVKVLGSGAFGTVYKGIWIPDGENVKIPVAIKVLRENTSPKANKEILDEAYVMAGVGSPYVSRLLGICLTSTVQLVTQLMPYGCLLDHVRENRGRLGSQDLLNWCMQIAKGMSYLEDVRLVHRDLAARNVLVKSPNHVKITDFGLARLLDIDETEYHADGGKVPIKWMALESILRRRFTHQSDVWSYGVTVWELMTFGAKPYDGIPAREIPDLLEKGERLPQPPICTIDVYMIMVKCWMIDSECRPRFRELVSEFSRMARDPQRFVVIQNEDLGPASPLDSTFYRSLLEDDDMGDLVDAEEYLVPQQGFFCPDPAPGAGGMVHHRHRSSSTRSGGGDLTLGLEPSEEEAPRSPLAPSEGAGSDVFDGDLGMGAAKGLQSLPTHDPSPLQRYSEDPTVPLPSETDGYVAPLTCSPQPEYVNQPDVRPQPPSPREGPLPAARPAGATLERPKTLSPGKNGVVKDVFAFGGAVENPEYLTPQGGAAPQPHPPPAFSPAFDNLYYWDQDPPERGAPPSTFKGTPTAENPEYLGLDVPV

SMILES	viability [1] [%]	Her2 level [2]	viability [3]	viability [4]	viability [5]	differential viability (reversal) ([6]; H69AR cells + 2 uM doxorubicin)	viability [6, 9] [%]	viability [6, 10] [%]	inhibition [7]	inhibition [8]
O=C(CSc1nnnn1Cc1ccccc1)Nc1ccc2c(c1)OCO2	114	108% (inactive)	114% (inactive)	90.3% (inactive)	108% (inactive)	18.2% (inactive)	89.5	108	-5.54% (inactive)	-3.17% (inactive)
Cc1ccc(Cn2ncc3c(NCCCN4CCOCC4)ncnc32)cc1	92.5	92.5% (inactive)	92.5% (inactive)	96.8% (inactive)	102% (inactive)	18.2% (inactive)	83.6	102	-2.63% (inactive)	0.32% (inactive)
CC(=O)Nc1cccc(OCC(O)Cn2cnc3ccccc32)c1 (stereo not given)	128	110% (inactive)	128% (inactive)	90% (inactive)	97.9% (inactive)	5.28% (inactive)	92.7	97.9	-0.14% (inactive)	7.14% (inactive)
Cc1cc(NC(=O)CCCN2C(=O)c3cccnc3C2=O)no1	92	95.5% (inactive)	92% (inactive)	94.3% (inactive)	107% (inactive)	5.19% (inactive)	102	107	-2.84% (inactive)	-1.64% (inactive)
CCOC(=O)N1CCN(c2cc(=O)n(-c3ccc(OCC)cc3)c(=O)[nH]2)CC1	106	100% (inactive)	106% (inactive)	104% (inactive)	97.5% (inactive)	6.84% (inactive)	90.7	97.5	-4.93% (inactive)	-1.97% (inactive)
Cc1ccnc(SCCn2c(N3CCCCC3)nc3c2c(=O)n(C)c(=O)n3C)n1	76.5	88.5% (inactive)	76.5% (inactive)	93.9% (inactive)	91.2% (inactive)	3% (inactive)	88.2	91.2	-5.66% (inactive)	-3% (inactive)
Cc1cccc(N=C2NC(=O)CS2)c1C	108	80% (inactive)	108% (inactive)	87.1% (inactive)	91.9% (inactive)	3.6% (inactive)	88.3	91.9	0.4% (inactive)	-0.81% (inactive)
CCOC(=O)CSC1=Nc2ccccc2C2=NC(CC(=O)NCc3ccc(OC)cc3)C(=O)N12 (stereo not given)	117	89% (inactive)	117% (inactive)	83% (inactive)	99.7% (inactive)	2.4% (inactive)	97.3	99.7	-4.21% (inactive)	-1.27% (inactive)
CCOC(=O)c1cccc(NC(=O)Cn2cnc3c2c(=O)n(C)c(=O)n3C)c1	104	91.5% (inactive)	104% (inactive)	102% (inactive)	91.2% (inactive)	-6.33% (inactive)	97.5	91.2	-2.97% (inactive)	-9.33% (inactive)
O=c1c2c(-c3ccccc3)csc2nc2n1CCC2	81	99% (inactive)	81% (inactive)	77.2% (inactive)	79.4% (inactive)	-4.97% (inactive)	84.4	79.4	2.84% (inactive)	29.2% (inactive)
O=C(c1ccc(Cl)c(F)c1F)N1CCCC1	88.5	106% (inactive)	88.5% (inactive)	98.4% (inactive)	102% (inactive)	11.3% (inactive)	90.7	102	-1.67% (inactive)	-10.2% (inactive)
C=CCOc1cccc(C2/C(=C(\O)c3ccc(F)cc3)C(=O)C(=O)N2CCN(C)C)c1 (stereo not given)	96.5	97.5% (inactive)	96.5% (inactive)	98% (inactive)	105% (inactive)	10.4% (inactive)	94.6	105	-2.11% (inactive)	0.98% (inactive)
Cc1cc(Nc2ccccc2N2CCOCC2)n2ncnc2n1	94.5	96% (inactive)	94.5% (inactive)	88% (inactive)	97.1% (inactive)	-0.715% (inactive)	97.8	97.1	-2.43% (inactive)	4.6% (inactive)
CS(=O)(=O)N(CC(=O)Nc1ccc2c(c1)OCCO2)Cc1ccccc1	93.5	92% (inactive)	93.5% (inactive)	107% (inactive)	99.5% (inactive)	12.3% (inactive)	87.2	99.5	-4.93% (inactive)	-0.79% (inactive)
